Several values for one entry are separate records, joined by “and”; a condition that tells them apart may be missing. Identical values can stand only once.
Test system: HEK-293T
Experiment: Multiplex assay against HEK293T;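 as to Population Tubulin-Different-Phenotype (%): share of the cells with healthy nuclei that show this phenotype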
Type: toxicity, cell-based
Conditions: human
How it was run: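 Values for tubulin, mitochondrial-mass and membrane-permeability phenotypes are per cents of cells with healthy nuclei. These cells were identified by CellPathfinder machine-learning gating of live cells that had been stained at seeding with Hoechst33342, BioTracker Green Microtubule Cytoskeleton Dye, MitoTracker Red and Annexin V Alexa Fluor 680 and imaged on a CQ1 microscope at 37°C and 5% CO2 after compound addition. The gating first set Hoechst high-intensity objects apart from normal cells, then split normal cells into healthy, pyknosed or fragmented nuclei, and pyknosed cells into mitotic or apoptotic.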

[1] = 12 h, 1 µM, compound concentration 1 uM, replicate 1
[2] = 12 h, 1 µM, compound concentration 1 uM, replicate 2
[3] = 12 h, 10 µM, compound concentration 10 uM, replicate 1
[4] = 12 h, 10 µM, compound concentration 10 uM, replicate 2
[5] = 24 h, 1 µM, compound concentration 1 uM, replicate 1
[6] = 24 h, 1 µM, compound concentration 1 uM, replicate 2
[7] = 24 h, 10 µM, compound concentration 10 uM, replicate 1
[8] = 24 h, 10 µM, compound concentration 10 uM, replicate 2
[9] = 48 h, 10 µM, compound concentration 10 uM, replicate 1
[10] = 48 h, 10 µM, compound concentration 10 uM, replicate 2

Structure (SMILES): C[C@@]1(C(=O)Nc2ccc(F)nc2)CCCN1c1nc(Nc2cc(C3CC3)n[nH]2)c2cccn2n1 [BMS-754807]
- Population Apoptotic (%) [1]: 24%
- Population Fragmented Nuclei (%) [1]: 19%
- Population Healthy Nuclei (%) [1]: 38%
- Population Hoechst High Intensity Objects (%) [1]: 25%
- Population Membrane Permeable-Phenotype (%) [1]: 7%
- Population Mitochondria Different-Phenotype (%) [1]: 32%
- Population Mitotic Cells (%) [1]: 75%
- Population Normal (%) [1]: 74%
- Population Pyknosed Nuclei (%) [1]: 42%
- Population Tubulin-Different-Phenotype (%) [1]: 68%
- Total Cell Count [1]: 622
- Population Apoptotic (%) [2]: 20%
- Population Fragmented Nuclei (%) [2]: 3%
- Population Healthy Nuclei (%) [2]: 72%
- Population Hoechst High Intensity Objects (%) [2]: 12%
- Population Mitochondria Different-Phenotype (%) [2]: 57%
- Population Mitotic Cells (%) [2]: 80%
- Population Normal (%) [2]: 87%
- Population Pyknosed Nuclei (%) [2]: 23%
- Population Tubulin-Different-Phenotype (%) [2]: 92%
- Total Cell Count [2]: 768
- Population Fragmented Nuclei (%) [3]: 13% and 14%
- Population Hoechst High Intensity Objects (%) [3]: 17% and 19%
- Population Membrane Permeable-Phenotype (%) [3]: 9% and 4%
- Population Normal (%) [3]: 82% and 80%
- Population Pyknosed Nuclei (%) [3]: 71% and 26%
- Total Cell Count [3]: 259 and 598
- Population Fragmented Nuclei (%) [4]: 7% and 3%
- Population Hoechst High Intensity Objects (%) [4]: 9% and 6%
- Population Membrane Permeable-Phenotype (%) [4]: 10% and 3%
- Population Mitotic Cells (%) [4]: 51%
- Population Normal (%) [4]: 90% and 93%
- Population Tubulin-Different-Phenotype (%) [4]: 94% and 44%
- Population Apoptotic (%) [5]: 25%
- Population Fragmented Nuclei (%) [5]: 18%
- Population Healthy Nuclei (%) [5]: 56%
- Population Hoechst High Intensity Objects (%) [5]: 20%
- Population Membrane Permeable-Phenotype (%) [5]: 8%
- Population Mitochondria Different-Phenotype (%) [5]: 32%
- Population Mitotic Cells (%) [5]: 74%
- Population Normal (%) [5]: 79%
- Population Pyknosed Nuclei (%) [5]: 25%
- Population Tubulin-Different-Phenotype (%) [5]: 79%
- Total Cell Count [5]: 652
- Population Apoptotic (%) [6]: 17%
- Population Fragmented Nuclei (%) [6]: 3%
- Population Healthy Nuclei (%) [6]: 82%
- Population Hoechst High Intensity Objects (%) [6]: 9%
- Population Membrane Permeable-Phenotype (%) [6]: 10%
- Population Mitochondria Different-Phenotype (%) [6]: 44%
- Population Mitotic Cells (%) [6]: 82%
- Population Normal (%) [6]: 90%
- Population Pyknosed Nuclei (%) [6]: 13%
- Population Tubulin-Different-Phenotype (%) [6]: 95%
- Total Cell Count [6]: 865
- Population Apoptotic (%) [7]: 70% and 26%
- Population Fragmented Nuclei (%) [7]: 17% and 14%
- Population Hoechst High Intensity Objects (%) [7]: 14% and 19%
- Population Membrane Permeable-Phenotype (%) [7]: 2% and 5%
- Population Mitotic Cells (%) [7]: 29% and 73%
- Population Normal (%) [7]: 85% and 80%
- Population Tubulin-Different-Phenotype (%) [7]: 94% and 44%
- Total Cell Count [7]: 284 and 562
- Population Fragmented Nuclei (%) [8]: 6% and 8%
- Population Hoechst High Intensity Objects (%) [8]: 10% and 8%
- Population Membrane Permeable-Phenotype (%) [8]: 10% and 4%
- Population Mitotic Cells (%) [8]: 30% and 81%
- Population Normal (%) [8]: 89% and 91%
- Population Tubulin-Different-Phenotype (%) [8]: 95% and 56%
- Population Apoptotic (%) [9]: 65%
- Population Fragmented Nuclei (%) [9]: 17%
- Population Healthy Nuclei (%) [9]: 7%
- Population Hoechst High Intensity Objects (%) [9]: 15%
- Population Membrane Permeable-Phenotype (%) [9]: 15%
- Population Mitochondria Different-Phenotype (%) [9]: 94%
- Population Mitotic Cells (%) [9]: 34%
- Population Normal (%) [9]: 84%
- Population Pyknosed Nuclei (%) [9]: 74%
- Population Tubulin-Different-Phenotype (%) [9]: 94%
- Total Cell Count [9]: 290
- Population Apoptotic (%) [10]: 78%
- Population Fragmented Nuclei (%) [10]: 4%
- Population Healthy Nuclei (%) [10]: 57%
- Population Hoechst High Intensity Objects (%) [10]: 7%
- Population Membrane Permeable-Phenotype (%) [10]: 3%
- Population Mitochondria Different-Phenotype (%) [10]: 85%
- Population Mitotic Cells (%) [10]: 21%
- Population Normal (%) [10]: 92%
- Population Pyknosed Nuclei (%) [10]: 37%
- Population Tubulin-Different-Phenotype (%) [10]: 96%
- Total Cell Count [10]: 199

Source: ChEMBL document CHEMBL4689842, “EUbOPEN Chemogenomics Library wave 1” (2021)
